XBP1 UPR activ: activators of adaptive arm of unfolded protein response (XBP1). AID 463104. activation, % at 20 µM. CHO-XBP1 luciferase reporter, IRE1-XBP1 UPR activation, luminescence; percent of tunicamycin response, DMSO as zero. 330,000 tested, 0.33% active;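 active = versus positive control, 20 µM dose yields 30% or more activation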;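 note: 100% = tunicamycin at 10 µg/mL and 0% = DMSO only wells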
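Material: CHO-XBP1 cells stably carrying IRE1-XBP1-driven luciferase reporter | Medium: F12 with 10% serum | Compound dosing: 20 µM single concentration, DMSO 1% | Incubation: Overnight seeding at 37 °C, 6 h compound treatment at 37 °C | Detection: Steady-Glo luminescence read | Read-out basis: % activation of reporter signal versus tunicamycin and DMSO controls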
697 NFkB inh: inhibitors of the PMA/ionomycin-induced NF-kB reporter in 697 B cells; 697 B-cell NF-kB luciferase reporter, 16 h; inhibition, % at 4 µM; 330,000 tested, 0.33% active; in the data active = inhibition above about 35%
Jurkat NFkB inh: inhibitors of the PMA/ionomycin-induced NF-kB reporter in Jurkat cells | PMA/ionomycin-induced NF-kB luciferase reporter, luminescence | inhibition, % at 4 µM | 330,000 tested, 0.53% active | AID 435003; in the data active = inhibition above about 50%
CRFR2-BP antag: antagonists of CRF-binding protein/CRF-R2 receptor complex; HEK293 CRF-R2/CRF-BP, CRF-induced calcium fluorescence; inhibition, % at 11.8 µM; 350,000 tested, 0.59% active; AID 588475;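 active = inhibition of the ligand-induced calcium signal above about 50% at the single tested concentration, limit read from the data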
CHOP UPR activ: apoptotic UPR (CHOP) activation. CHO-CHOP luciferase reporter, luminescence; percent of tunicamycin response over DMSO baseline. activation, % at 10 µM. 330,000 tested, 0.34% active. AID 449763;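 active = at 10 µM dose, activation of 40% or more, normalized to positive control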;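 note: 100% = tunicamycin at 10 µg/mL and 0% = DMSO alone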
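System: CHO CHOP reporter cells. Amount: 500 cells per well. Buffer or medium: F12 medium, 10% FBS. Compound dosing: one dose, 10 µM in 0.5% DMSO. Incubation: 6 h compound exposure at 37 °C after overnight seeding. Technique: Steady-Glo luciferase luminescence. Benchmarks: tunicamycin and DMSO controls.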
UPR CHOP confirm: confirmation of apoptotic unfolded protein response (CHOP) activators; shares compounds with CHOP UPR activ; AID 463112; activation, % at 10 µM; CHO-CHOP cells, CHOP-luciferase reporter luminescence; percent of tunicamycin response, DMSO as zero; 1,000 tested, 64% active; in the data active = activation above about 33%;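 note: 0% = DMSO wells and 100% = tunicamycin 10 µg/mL wells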
An asterisk follows results filed as active; . = no result given. Only some compounds are listed: those with a hit (about 1.8% of all), similar ones and a draw of the others.

SMILES | XBP1 UPR activ | 697 NFkB inh | Jurkat NFkB inh | CRFR2-BP antag | CHOP UPR activ | UPR CHOP confirm
COc1ccc(NC(=O)CCN2C(=O)C3CC=CCC3C2=O)cc1S(=O)(=O)N1CCCCC1 (centres undefined) | -3 | -15 | 4 | 13 | -1 | .
Cc1ccc(Sc2c([N+](=O)[O-])c(=O)n(C)c3ccccc23)cc1 | 1 | 3 | 0 | 34 | 101* | 99*
CC(C)c1ccc(N2C(=O)CC(Sc3nc4ccccc4o3)C2=O)cc1 (centres undefined) | -6 | 1 | -5 | -5 | 199* | 95*
O=C(O)/C=C/C(=O)c1ccc2c(c1)CCc1ccccc1-2 | 1 | -54 | 3 | -14 | 126* | 7
Cc1ccc(NS(=O)(=O)c2ccc3c(c2)n(C)c(=O)n3C)cc1C | -5 | -6 | 7 | 11 | -1 | .
O=C1NN(c2cccc(Br)c2)C(=O)/C1=C/c1cccs1 | 17 | 16 | -5 | -21 | 43* | 60*
CCOC(=O)c1ccc2nc(NC(C)=O)sc2c1 | . | . | . | 1 | . | .
CCOc1cccc2cc(-c3csc(NC(=O)CCC(=O)N4CCC(C)CC4)n3)c(=O)oc12 | 37* | 5 | -8 | -1 | 95* | 16
CCc1cc(Cn2nc(-c3ccccc3)cc2C(=O)NCC2CC2)on1 | 2 | 6 | 8 | -6 | -1 | .
CC(=O)NCc1ccc(C(=O)CCl)cc1 | -3 | 20 | -2 | 10 | 113* | -10
CNS(=O)(=O)c1ccc2c3c(cccc13)C(=O)N2C | -4 | 9 | 5 | 17 | 2 | .
CCOC(=O)c1c(C)[nH]c(N=Nc2ccccc2)c1C | 29 | -80 | -97 | 0 | 5 | .
C=CCn1c(SCC(=O)NCC(c2ccccc2)N(C)C)nnc1C1CCCCC1 (centres undefined) | -2 | 10 | 5 | 5 | 0 | .
Cc1nc(SCC(=O)N(C)C2CCS(=O)(=O)C2)c(C#N)c(C)c1C (centres undefined) | -1 | -20 | -23 | 8 | -1 | .
CN(C(=O)c1ccc(NC(=O)Cc2ccc(NC(=O)C3CCCN(S(=O)(=O)c4cccc([N+](=O)[O-])c4)C3)cc2)cc1)C1CCCC1 (centres undefined) | . | . | . | -13 | . | .
Cn1c(=O)n(C)c2cc(S(=O)(=O)Nc3ccccc3)ccc21 | -2 | 1 | -4 | 14 | -3 | .
Cc1cnc(C(=O)N2CCN(S(=O)(=O)c3ccc(F)c(F)c3F)CC2)cn1 | -2 | 1 | 16 | 4 | -1 | .
COc1ccc(C(=O)Sc2ccc(Cl)cc2)cc1OC | 14 | 25 | 15 | -6 | 87* | 58*
O=C(CSc1ccccc1)Nc1ccc(-c2nc3ccccc3[nH]2)cc1 | 10 | -125 | -123 | -50 | 3 | .
CC1(C)CC(=O)C(=Cc2cn(-c3ccccc3)nc2-c2ccccc2)C(=O)C1 | 16 | 7 | 4 | -4 | 89* | 184*
COc1ccc(C(=O)CCS(=O)(=O)c2ccc(F)cc2)cc1OC | -9 | -4 | -11 | . | 44* | 11
CCCCC(=O)NC(c1ccc(OC)cc1)c1ccc2cccnc2c1O (centres undefined) | . | . | . | 14 | . | .
O=C(CSC(=S)N1CCCC1)c1cc(Br)cc(Br)c1O | 9 | -30 | 6 | -5 | 71* | 45*
CC(=O)SC(C[N+](=O)[O-])c1cn(C(C)=O)c2ccccc12 (centres undefined) | 0 | 12 | -7 | -4 | 159* | -10
COc1ccc(-n2ncc(Cl)c(Cl)c2=O)cc1 | -7 | -5 | 28 | 9 | 50* | 23
SMILES | XBP1 UPR activ | 697 NFkB inh | Jurkat NFkB inh | CRFR2-BP antag | CHOP UPR activ | UPR CHOP confirm
Cc1cc(C(=O)CCl)c(C)n1-c1cccc(S(=O)(=O)N2CCOCC2)c1 | -5 | 24 | 3 | 1 | 207* | 64*
c1ccc(-c2cnc(-c3ccccn3)nn2)cc1 | -4 | -157 | -114 | 6 | -1 | .
Cc1ccc(Nc2cc(C)nn2-c2nc(C)cc(C)n2)cc1 | 30* | -1 | -12 | 14 | 79* | 6
O=C(c1cccnc1)N1CCC2CC1c1c(Cl)cccc12 (centres undefined) | . | . | . | -9 | . | .
Cc1ccccc1COC(=O)c1cc([N+](=O)[O-])ccc1N1CCOCC1 | -2 | 1 | 35 | -7 | -1 | .
CCCn1c(CN2CCN(C(=O)OCC)CC2)nc2cc(NC(=O)C(C)C)ccc21 | -4 | -23 | 14 | -9 | 50* | 0
O=C(Cn1cc(/C=C\[N+](=O)[O-])c2ccccc21)Nc1ccccc1 | 11 | -3 | -8 | -4 | 61* | 115*
CCOC(=O)/C(=C\c1cccc(O)c1)c1nc2sc(C)c(C)c2c(=O)[nH]1 | -2 | 12 | 9 | -10 | 47* | 163*
O=C1C(c2ccccc2)=[N+]([O-])c2ccccc21 | 16 | -4 | 5 | 2 | 67* | 29
FC(F)(F)c1nnc(-c2ccccc2)nc1Sc1ccc(Cl)cc1 | -6 | 15 | -12 | -9 | 84* | -1
COc1cc(OC)cc(C(=O)NC(=S)Nc2cc3oc4ccccc4c3cc2OC)c1 | 15 | -28 | -11 | -22 | 101* | 74*
N#Cc1ccccc1Cn1cc(/C=C/[N+](=O)[O-])c2ccccc21 | 1 | 22 | 3 | -83 | 85* | 5
CN(C)C(=O)CSc1cccc2cccnc12 | 4 | -19 | 4 | 0 | 214* | 205*
CC(C)N=c1scc(-c2ccco2)n1/N=C/c1ccc(O)c(O)c1 | 20 | -62 | 4 | -3 | 159* | 127*
COc1ccc(/C=C\c2nc(=O)c3ccccc3o2)cc1 | 7 | 9 | -22 | 21 | 57* | 121*
CCC(C)C(NC(=O)C1CCC(C)CC1)C(=O)NCCc1ccc(S(N)(=O)=O)cc1 (centres undefined) | -3 | 3 | -19 | 4 | -1 | .
CCOc1ccc(S(=O)(=O)N2CCN(CCNS(=O)(=O)c3ccc(C)cc3)CC2)cc1 | -3 | 13 | 15 | -23 | 0 | .
Cc1cccc2c1cnn2C(=O)CCC(=O)NCC(C)c1ccccc1 (centres undefined) | -1 | 7 | -10 | -11 | -2 | .
COc1ccc(C2=NN3C(C2)c2ccccc2OC3c2cccs2)cc1 (centres undefined) | 3 | -121 | -94 | -1 | 7 | .
COc1nc(N)nc(NC(=O)c2cccs2)c1N=O | -1 | -40 | -6 | -7 | 70* | 62*
O=C(Nc1ccc(N2CCN(C(=O)c3cccs3)CC2)cc1)c1cccc(F)c1 | -5 | -23 | 30 | 4 | 1 | .
COc1ccc(-c2ccc(-c3nc4c(c(=O)[nH]c(=O)n4Cc4ccccc4)n3C)o2)c([N+](=O)[O-])c1 | 17 | 16 | -2 | -18 | 59* | 41*
